Laboratory results as given in ChEMBL document CHEMBL3596168, “Novel inhibitors of RANKL-induced osteoclastogenesis: Design, synthesis, and biological evaluation of 6-(2,4-difluorophenyl)-3-phenyl-2H-benzo[e][1,3]oxazine-2,4(3H)-diones” (Bioorg Med Chem, 2015).
Calls of active or inactive are those of the source. The rule behind the calls is not given here.

How the values were obtained:
[1] = Cytotoxicity against mouse RAW264.7 cells assessed as cell viability at 5 uM after 24 hrs by MTT assay relative to control; assay type: cell-based; conditions: read-out: Activity
Procedure, shortened: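 RAW264.7 cells, 1 × 10⁴ per well in DMEM with 10% FBS, were exposed to compounds for 24 h. MTT (500 µg/mL) was then added for 1 h at 37 °C, formazan was dissolved in DMSO, and absorbance was read at 540 nm. Viability at 5 µM is relative to untreated control. At least three independent experiments, mean ± SD.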

[2] = molecular target: T1, Tumor necrosis factor ligand superfamily member 11 (Mus musculus) (UniProt O35235); experiment: Inhibition of recombinant mouse RANKL-induced osteoclastogenesis of mouse RAW264.7 cells assessed as reduction of TRAP-positive multinucleated cells at 5 uM after 4 days by light microscopic analysis relative to control; assay type: cell-based
T1 sequence (whole entry): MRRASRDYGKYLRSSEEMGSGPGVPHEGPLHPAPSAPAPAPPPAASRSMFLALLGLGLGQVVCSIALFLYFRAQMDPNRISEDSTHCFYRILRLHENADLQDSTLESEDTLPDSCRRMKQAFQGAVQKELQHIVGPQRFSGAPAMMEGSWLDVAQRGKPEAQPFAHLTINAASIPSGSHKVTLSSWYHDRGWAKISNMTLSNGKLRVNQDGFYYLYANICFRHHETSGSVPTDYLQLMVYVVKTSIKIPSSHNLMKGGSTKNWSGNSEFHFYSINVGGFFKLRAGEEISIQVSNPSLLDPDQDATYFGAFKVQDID
Procedure, shortened: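 RAW264.7 cells were cultured 4 days in α-MEM with 10% FBS, 2 mM L-glutamine and RANKL 100 ng/mL, with or without compound at 5 µM. Medium was changed on day 2. Cells were fixed in acetone/citrate/formaldehyde and stained for TRAP for 1 h at 37 °C. TRAP+ cells with three or more nuclei were counted by light microscopy. Inhibition = 100% − MNCs (%). At least three independent experiments.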

[3] = molecular target: T1, Tumor necrosis factor ligand superfamily member 11 (Mus musculus); experiment: Inhibition of recombinant mouse RANKL-induced TRAP activity in mouse RAW264.7 cells using 4-nitrophenyl phosphate as TRAP substrate preincubated for 4 days followed by substrate addition measured after 15 mins by ELISA reader analysis; assay type: cell-based
Procedure, shortened: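 RAW264.7 cells (2 × 10⁴ per well) were cultured 4 days in α-MEM with 10% FBS, 2 mM L-glutamine and murine RANKL 100 ng/mL, with or without compound. Cells were lysed in 0.1% Triton X-100/50 mM Tris-HCl pH 7.2 on ice. They were incubated with 2 mg/mL 4-nitrophenyl phosphate in 0.09 M citrate for 15 min at 37 °C, stopped with 0.1 N NaOH, and read at 405 nm. Protein was measured by BCA.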

[4] = molecular target: T1, Tumor necrosis factor ligand superfamily member 11 (Mus musculus); experiment: Inhibition of recombinant mouse RANKL-induced osteoclastogenesis of mouse RAW264.7 cells assessed as suppression of TRAP mRNA expression at 2.5 to 5 uM preincubated for 1 hr followed by RANKL addition measured after 24 hrs by RT-PCR analysis; assay type: cell-based
Procedure, shortened: (§1)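 RAW264.7 cells (1 × 10⁵ per dish) were serum-starved 24 h in α-MEM, pretreated with compound for 1 h, then given RANKL (100 ng/mL) for 24 h. Total RNA (2 µg) was reverse-transcribed with oligo(dT) and amplified with mouse-specific primers. Products were resolved on 1.5% agarose with EtBr and densities normalized to GAPDH, as % of control. At least two independent experiments.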

[5] = molecular target: T1, Tumor necrosis factor ligand superfamily member 11 (Mus musculus); experiment: Inhibition of recombinant mouse RANKL-induced osteoclastogenesis of mouse RAW264.7 cells assessed as suppression of c-fos mRNA expression at 2.5 to 5 uM preincubated for 1 hr followed by RANKL addition measured after 24 hrs by RT-PCR analysis; assay type: cell-based; procedure, shortened: as §1
[6] = molecular target: T1, Tumor necrosis factor ligand superfamily member 11 (Mus musculus); experiment: Inhibition of recombinant mouse RANKL-induced osteoclastogenesis of mouse RAW264.7 cells assessed as suppression of cathepsin K mRNA expression at 2.5 to 5 uM preincubated for 1 hr followed by RANKL addition measured after 24 hrs by RT-PCR analysis; assay type: cell-based; procedure, shortened: as §1
[7] = molecular target: T1, Tumor necrosis factor ligand superfamily member 11 (Mus musculus); experiment: Inhibition of recombinant mouse RANKL-induced osteoclastogenesis of mouse RAW264.7 cells assessed as suppression of NFATc1 mRNA expression at 2.5 to 5 uM preincubated for 1 hr followed by RANKL addition measured after 24 hrs by RT-PCR analysis; assay type: cell-based; procedure, shortened: as §1
[8] = molecular target: T1, Tumor necrosis factor ligand superfamily member 11 (Mus musculus); experiment: Inhibition of recombinant mouse RANKL-induced NF-kappaB expression in nuclear extracts of mouse RAW264.7 cells assessed as decrease in ratio of NFATc1 to TBP level at 5 uM preincubated for 1 hr followed by RANKL addition measured after 24 hrs by Western blot analysis relative to control
Procedure, shortened: (§2)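 RAW264.7 cells (1 × 10⁵ per dish) grew in DMEM/10% FBS for 24 h. They were pretreated with compound in α-MEM/10% FBS for 1 h, then given RANKL (100 ng/mL) for 24 h. Nuclear extracts (18 µg protein) were run on 12% SDS–PAGE and immunoblotted for NF-κB p65, NFATc1 and TBP (loading reference) with ECL detection. More than two cultures.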

[9] = molecular target: T1, Tumor necrosis factor ligand superfamily member 11 (Mus musculus); experiment: Inhibition of recombinant mouse RANKL-induced bone resorptive activity of mature osteoclasts derived from mouse RAW264.7 cells assessed as attenuation of resorbing pit formation on dentine slices after 4 days by toluidine blue staining assay; assay type: tissue-based
Procedure, shortened: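 Cells (1 × 10⁴ per well) were seeded on dentine slices in α-MEM with 10% FBS, 2 mM L-glutamine and RANKL 100 ng/mL, plus compound at 7.5, 5 or 2.5 µM. Medium was refreshed every 2 days. On day 4 cells were removed with 1 M NH₄OH and slices stained with 0.1% toluidine blue. Resorbed/total area was expressed as % of control, from more than 6 slices.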

[10] = molecular target: T1, Tumor necrosis factor ligand superfamily member 11 (Mus musculus); experiment: Inhibition of recombinant mouse RANKL-induced NF-kappaB expression in nucleus of mouse RAW264.7 cells at 5 uM preincubated for 1 hr followed by RANKL addition measured after 24 hrs by ELISA plate analysis; assay type: cell-based
Procedure, shortened: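 Cells were pretreated 1 h with compound in α-MEM/10% FBS, then stimulated with RANKL (100 ng/mL) for 24 h. NF-κB p65 DNA binding in nuclear extracts was measured on plates coated with the response element, using primary plus tagged secondary antibody. Absorbance was read at 450 nm.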

[11] = molecular target: T1, Tumor necrosis factor ligand superfamily member 11 (Mus musculus); experiment: Inhibition of recombinant mouse RANKL-induced NF-kappaB expression in nuclear extracts of mouse RAW264.7 cells assessed as decrease in ratio of NF-kappaB to TBP level at 5 uM preincubated for 1 hr followed by RANKL addition measured after 24 hrs by Western blot analysis relative to control; procedure, shortened: as §2

| SMILES | viability at 24 h, 5 µM [1] [%] | inhibition [2] [%] | also measured |
| --- | --- | --- | --- |
| O=c1oc2ccc(-c3ccc(F)cc3F)cc2c(=O)n1-c1ccccc1C(F)(F)F | 95.5 | 31.6 |  |
| O=c1oc2ccc(-c3ccc(F)cc3F)cc2c(=O)n1-c1ccc(C(F)(F)F)cc1 | 103 | 16.9 |  |
| O=c1oc2ccc(-c3ccc(F)cc3F)cc2c(=O)n1-c1cccc(C(F)(F)F)c1 | 100 | 62.9 | inhibition [3]: Dose-dependent effect |
| O=c1oc2ccc(-c3ccc(F)cc3F)cc2c(=O)n1-c1ccc(F)c(F)c1 | 72.2 | 17.4 |  |
| N#Cc1cccc(-n2c(=O)oc3ccc(-c4ccc(F)cc4F)cc3c2=O)c1 | 103 | 34 |  |
| COc1ccc(-n2c(=O)oc3ccc(-c4ccc(F)cc4F)cc3c2=O)cc1OC | 103 | 21.2 |  |
| N#Cc1ccc(-n2c(=O)oc3ccc(-c4ccc(F)cc4F)cc3c2=O)cc1 | 108 | 29.4 |  |
| COc1cccc(-n2c(=O)oc3ccc(-c4ccc(F)cc4F)cc3c2=O)c1 | 106 | 30.8 |  |
| C#Cc1cccc(-n2c(=O)oc3ccc(-c4ccc(F)cc4F)cc3c2=O)c1 | 88.4 | 57.5 | inhibition [4]: Active; inhibition [3]: Dose-dependent effect; inhibition [5]: Active; inhibition [6]: Active; inhibition [7]: Active |
| O=c1oc2ccc(-c3ccc(F)cc3F)cc2c(=O)n1-c1ccc(F)cc1F | 96.5 | 42.3 |  |
| O=c1oc2ccc(-c3ccc(F)cc3F)cc2c(=O)n1-c1ccc(Cl)cc1F | 96.2 | 19.4 |  |
| O=c1oc2ccc(-c3ccc(F)cc3F)cc2c(=O)n1-c1cc(F)ccc1F | 86.6 | 86.8 | inhibition [4]: Active; inhibition [3]: Dose-dependent effect; inhibition [5]: Active; fold change (FC) [8]: 0.61; inhibition [9]: Dose-dependent effect; inhibition [6]: Active; inhibition [10]: Active; inhibition [7]: Active; fold change (FC) [11]: 0.69 |
